A selection: hits, their analogues and other compounds. The true share with any hit is near 2.3%.
TRPC4 PAM: TRPC4 (mouse) allosteric potentiation | HEK293 TRPC4beta/mu-opioid, DAMGO EC20, Fluo-4 Ca2+ flux; active compounds read high | B-score at 10 µM | 310,000 compounds, 0.42% hits | Q9QUQ5 | AID 2227;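 active = B-score of calcium response area above 5 SD of library B-scores, with initial fluorescence ratio within 5 SD of library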;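 also: B-score of integrated fluorescence ratio over time as area under calcium response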
TRPC6 act: mouse TRPC6 channel activation; HEK293-TRPC6 membrane potential dye fluorescence; active compounds read high; B-score at 10 µM; 310,000 compounds, 0.13% hits; AID 2550;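 active = B-score of the integrated fluorescence ratio above library mean plus 3 SD, and starting fluorescence ratio within library mean plus 5 SD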;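 also: higher score means more depolarization so channel activation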
Target sequence (Q61143 whole entry, looked up): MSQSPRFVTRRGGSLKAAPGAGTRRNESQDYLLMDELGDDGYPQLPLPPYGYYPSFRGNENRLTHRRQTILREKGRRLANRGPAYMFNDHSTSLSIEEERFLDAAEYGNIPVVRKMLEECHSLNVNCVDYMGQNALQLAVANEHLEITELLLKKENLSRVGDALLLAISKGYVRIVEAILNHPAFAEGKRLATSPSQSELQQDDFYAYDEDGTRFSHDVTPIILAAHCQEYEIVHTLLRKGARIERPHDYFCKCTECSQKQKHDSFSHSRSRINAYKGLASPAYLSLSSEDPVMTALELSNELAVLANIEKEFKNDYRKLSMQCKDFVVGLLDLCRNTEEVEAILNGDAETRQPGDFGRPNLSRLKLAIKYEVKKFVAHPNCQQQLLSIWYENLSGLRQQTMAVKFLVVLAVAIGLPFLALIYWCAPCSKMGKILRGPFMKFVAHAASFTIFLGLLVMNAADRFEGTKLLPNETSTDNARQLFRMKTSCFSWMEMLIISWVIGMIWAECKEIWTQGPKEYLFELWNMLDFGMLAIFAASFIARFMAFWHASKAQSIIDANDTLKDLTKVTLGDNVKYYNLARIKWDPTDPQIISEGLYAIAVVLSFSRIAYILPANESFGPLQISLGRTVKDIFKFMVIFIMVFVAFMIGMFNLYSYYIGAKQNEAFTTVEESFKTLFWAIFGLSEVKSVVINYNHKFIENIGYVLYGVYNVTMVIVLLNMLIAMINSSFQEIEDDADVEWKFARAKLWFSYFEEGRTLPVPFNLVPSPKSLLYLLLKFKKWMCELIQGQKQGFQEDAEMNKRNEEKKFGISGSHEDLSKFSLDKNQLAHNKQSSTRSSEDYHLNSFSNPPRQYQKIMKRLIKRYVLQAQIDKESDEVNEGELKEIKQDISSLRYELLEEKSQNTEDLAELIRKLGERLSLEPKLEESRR
TRPC4 agonist: activators of mouse TRPC4 channel. 310,000 compounds, 0.49% hits. HEK293 TRPC4beta/mu-opioid, Fluo4 calcium fluorescence; active compounds read high. Q9QUQ5. AID 2237. B-score at 10 µM;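 active = B-score above 5 SD of library B-scores, and initial fluorescence ratio not above library mean plus 5 SD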;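 also: positive B-score marks a calcium rise read as TRPC4 activation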
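Assay system: HEK293 stable line with TRPC4beta plus mu-opioid receptor. Times: dye 45 min RT, read 110 s. Measured by: kinetic Fluo4 calcium fluorescence. Measure: B score of integrated ratio. Controls: assay buffer as low control, maximal DAMGO as high control.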
TRPC4 inh: blocks the mouse TRPC4 cation channel | Q9QUQ5 | HEK293 TRPC4beta/mu-opioid, DAMGO-evoked Fluo4 calcium flux; active compounds read low | B-score at 10 µM | 300,000 compounds, 0.39% hits | AID 2247;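 active = B-score over 3 SD under the library average, no early fluorescence shift, positive overall ratio signal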
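test system = HEK293 cells with stable TRPC4beta plus mu-opioid receptor expression | detection = Fluo4 Ca2+ flux fluorescence | read-out = integrated fluorescence ratio relative to baseline, converted to per-well B score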
TRPC6 inhibitor: blocks the mouse TRPC6 cation channel. Q61143. HEK293-TRPC6, membrane potential dye, ACh-evoked depolarization; active compounds read low. B-score at 10 µM. 310,000 compounds, 1.1% hits. AID 2553;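 active = B-score under library mean minus 3 SD, initial fluorescence not abnormally high, positive integrated signal ratio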;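 also: B-score derived from integrated fluorescence ratio over the kinetic read; more negative B-score means stronger inhibition of depolarization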
TRPC4 sel inh 2: second selectivity test of TRPC6 inhibitors: effect on mouse TRPC4; shares compounds with TRPC6 inhibitor; HEK293 TRPC4/MOR, membrane potential dye fluorescence; channel activated by saturating DAMGO dose; inhibition, % at 10 µM; 920 compounds, 42% hits; AID 2776;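 active = compounds whose fluorescence signal differed from control wells by over 3 SD, either direction, in both duplicate plates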
TRPC4 spec: mouse TRPC4 off-target activity of TRPC6 inhibitors; activity change, negative = inhibition, % at 10 µM; shares compounds with TRPC6 inhibitor; AID 2777; HEK293 TRPC4/mu-opioid, membrane potential fluorescence; 920 compounds, 61% hits;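 active = rise or fall in signal beyond 3 SD of buffer-only wells in both replicate plates, either sign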;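 also: integrated kinetic ratio of fluorescence range over baseline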
HEK293 MPD ctr 2-1: parental HEK293 nonspecific activity of TRPC6 inhibitors, second screen; parental HEK293 membrane potential dye fluorescence; maximal acetylcholine challenge after compound addition; shares compounds with TRPC6 inhibitor; signal change vs control, % at 10 µM; AID 2779; 920 compounds, 31% hits;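 active = membrane potential signal moving either way by over 3 SD of the maximum-effect control, in both duplicate plates, meaning non-specific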
HEK293 MPD ctr-1: checks TRPC6 inhibitor effects in parental HEK293 cells | shares compounds with TRPC6 inhibitor | parental HEK293 membrane potential dye fluorescence | membrane potential signal change, % at 10 µM | 920 compounds, 60% hits;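 active = membrane potential signal shifting up or down by more than 3 SD of buffer-only wells, on both duplicate plates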
HEK293 MPD ctr-2: counter-screen for TRPC6 modulators: effect in parental HEK293 cells. 2,400 compounds, 51% hits. membrane potential signal change, % at 10 µM. membrane potential dye fluorescence. shares compounds with TRPC6 inhibitor. AID 488924;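 active = membrane potential signal moves up or down beyond 5 SD from buffer-only wells, on both duplicate plates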
HEK293 MPD ctr 2-2: second check of TRPC6 modulator effects in parental HEK293 cells; shares compounds with TRPC6 inhibitor; membrane potential dye fluorescence; after compound, maximal acetylcholine stimulation; inhibition, % at 10 µM; 2,400 compounds, 14% hits; AID 488926;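 active = membrane potential signal drops by more than 5 SD from the mean control signal, in both duplicate plates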;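 also: plate controls were acetylcholine ECmax control wells for no effect and buffer only wells for full effect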
TRPC4/MOR mod: selectivity of TRPC6 modulators against mouse TRPC4. shares compounds with TRPC6 inhibitor. HEK293 TRPC4/mu-opioid, membrane potential fluorescence. percent change from control (negative = decrease, positive = increase), % at 10 µM. 2,400 compounds, 69% hits. AID 488927;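 active = membrane potential signal moved up or down beyond 5 SD of buffer control wells, in both duplicate plates, actives on both sides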;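 also: plate controls were assay buffer wells for no effect and DAMGO maximal-effect wells for full effect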
TRPC4/MOR inh 2: second check of whether TRPC6 modulators also affect mouse TRPC4; inhibition, % at 10 µM; shares compounds with TRPC6 inhibitor; HEK293 TRPC4/mu-opioid, membrane potential dye fluorescence; stimulated with maximal-effect DAMGO; 2,400 compounds, 55% hits;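 active = drop in membrane potential signal beyond 5 SD of the control wells in both duplicate plates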;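 also: TRPC4 counter screen for TRPC6 hits run under conditions tuned for TRPC6 not TRPC4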
TRPC6 block conf: confirmation of mouse TRPC6 inhibitors | inhibition, % at 10 µM | shares compounds with TRPC6 inhibitor | AID 488960 | HEK293-TRPC6, membrane potential dye, ACh-evoked depolarization | 3,300 compounds, 43% hits;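 active = fluorescence ratio falls more than 5 SD below the full-stimulation control mean, in both duplicate runs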;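 also: integrated fluorescence ratio of peak minus minimum over baseline after agonist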
TRPC6 act confirm: mouse TRPC6 activator confirmation | AID 488961 | activation, % at 10 µM | HEK293-TRPC6 membrane potential dye fluorescence, FDSS | 2,800 compounds, 11% hits | shares compounds with TRPC6 inhibitor;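 active = ratio signal rise beyond 5 SD above unstimulated control wells' mean, seen in both duplicate runs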;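 also: plate controls were buffer EC0 wells for no effect and acetylcholine ECmax response for full effect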
An asterisk follows results filed as active; i = inactive; nt = no result shown.

SMILES | TRPC4 PAM | TRPC6 act | TRPC4 agonist | TRPC4 inh | TRPC6 inhibitor | HEK293 MPD ctr-2 | HEK293 MPD ctr 2-2 | TRPC4/MOR mod | TRPC4/MOR inh 2 | TRPC6 block conf | TRPC6 act confirm | others
O=C(COC(=O)C1CC(=O)N(Cc2ccccc2)C1)Nc1ccccc1F (stereo not given) | i | i | i | i | i | nt | nt | nt | nt | nt | nt
CCc1cc(=O)oc2c(C)c(OCC(=O)NC3CC(C)(C)NC(C)(C)C3)ccc12 | i | i | i | i | -5.7* | -150%* | i | -31%* | 36%* | 38%* | i
OCC1CCCN(c2nc(CN3CCCCC3)nc3scc(-c4ccccc4)c23)C1 (stereo not given) | i | i | i | i | i | nt | nt | nt | nt | nt | nt
N=c1c2c3c(sc2ncn1CCCO)CCCC3 | i | i | i | i | i | nt | nt | nt | nt | nt | nt
N=c1n(Cc2ccccc2)c2ccccc2n1CC(O)c1ccccc1 (stereo not given) | i | i | i | i | -7.8* | nt | nt | nt | nt | i | i | TRPC4 sel inh 2=28%*;TRPC4 spec=27%*;HEK293 MPD ctr 2-1=i;HEK293 MPD ctr-1=10%*
O=C(Nc1ccccc1C(=O)Nc1nnc(C(F)(F)F)s1)c1ccccc1 | i | i | i | i | -7* | nt | nt | nt | nt | 84%* | i | TRPC4 sel inh 2=i;TRPC4 spec=16%*;HEK293 MPD ctr 2-1=i;HEK293 MPD ctr-1=11%*
CSc1nc(N2CCOCC2)c2c3c(sc2n1)CCCC3 | i | i | i | -6* | i | nt | nt | nt | nt | nt | nt
Cc1cc[n+](CC[n+]2ccc(C)cc2)cc1 | i | i | i | i | i | nt | nt | nt | nt | nt | nt
COc1ccc(N2CCN(C(=O)Cn3nnc(-c4ccc(OC)c(OC)c4)n3)CC2)cc1 | i | i | i | i | i | nt | nt | nt | nt | nt | nt
CC(C)(C)N1C(=O)c2ccc(C(=O)Nc3ccc(O)cc3)cc2C1=O | i | i | i | i | i | nt | nt | nt | nt | nt | nt
CC1CN(C(C)C)C(C)CC1OC(=O)c1ccccc1 (stereo not given) | i | i | i | i | i | nt | nt | nt | nt | nt | nt
CN(C)S(=O)(=O)N1CCN(C(=O)c2ccccc2Cl)CC1 | i | i | i | i | -5* | i | i | i | i | i | i
COc1c(/C=N/Nc2nc(N3CCCCC3)nc(N3CCCCC3)n2)cccc1[N+](=O)[O-] | i | i | i | i | i | nt | nt | nt | nt | nt | nt
COc1ccc(-c2cc3nc(C)cc(NCCO)n3n2)cc1 | i | i | i | i | -9* | -300%* | i | -48%* | 49%* | 72%* | i
CN1Cc2c(N3CCOCC3)nc3sc(C(=O)c4ccc(Br)cc4)c(N)c3c2CC1(C)C | i | i | i | i | -7.2* | nt | nt | nt | nt | i | i | TRPC4 sel inh 2=i;TRPC4 spec=-11%*;HEK293 MPD ctr 2-1=i;HEK293 MPD ctr-1=-161%*
CCOC(=O)c1c(CN2CCCCC2)n(C)c2cc(Br)c(O)c(CN(C)C)c12 | i | i | i | i | -7.1* | -252%* | i | -52%* | 58%* | 45%* | i
CN1CCN(c2ccc(S(=O)(=O)N3CCCCC3)cc2NC(=O)c2ccc(F)cc2F)CC1 | 16* | i | i | i | -9* | nt | nt | nt | nt | i | i | TRPC4 sel inh 2=70%*;TRPC4 spec=i;HEK293 MPD ctr 2-1=278%*;HEK293 MPD ctr-1=0.3%*
C=CCN1C2CCCC1CC(NC(=O)Nc1cccc(C(C)=O)c1)C2 (stereo not given) | i | i | i | i | -5.4* | i | i | i | i | 85%* | nt
C=CCc1ccc(OCCCCNC2CCCC2)c(OC)c1 | i | i | i | i | i | nt | nt | nt | nt | nt | nt
Cc1ccc(C(=O)NCC(=O)NCC(=O)OCc2ccc(F)cc2)cc1 | i | i | i | i | i | nt | nt | nt | nt | nt | nt
Cc1cc(S(=O)(=O)N2CCCC(C)C2)ccc1-n1cnnn1 (stereo not given) | i | i | i | i | i | nt | nt | nt | nt | nt | nt
Fc1ccccc1C1c2cccn2CCN1C(=S)Nc1ccc(Br)cc1 (stereo not given) | i | i | i | i | i | nt | nt | nt | nt | nt | nt
O=C(O)COCC(=O)NCc1csc2ccccc12 | i | i | i | i | i | nt | nt | nt | nt | nt | nt
CCOC(CNC(=O)CN1C(=O)COc2ccc(S(=O)(=O)N3CCOCC3)cc21)OCC | i | i | i | i | -5.2* | i | i | i | i | i | i
COC(=O)c1cc2c(=O)c3ccccc3oc2nc1C | i | i | i | i | i | nt | nt | nt | nt | nt | nt
CCOc1ccc2c(C)nc(NC3=NC(C)(C)C=C(C)N3)nc2c1 | i | i | i | -9* | -5.1* | i | i | i | i | i | i
N=c1n(CCN2CCCC2)c2ccccc2n1CC(O)c1ccc(Cl)c(Cl)c1 (stereo not given) | i | i | i | i | -5.8* | i | i | i | 47%* | 52%* | i
O=C(N/N=C/c1c[nH]c2ccccc12)c1cc(Br)ccc1O | i | i | i | i | -6.3* | i | i | i | 60%* | 44%* | i
